Measured values: ChEMBL document CHEMBL3414488, “When structure-affinity relationships meet structure-kinetics relationships: 3-((Inden-1-yl)amino)-1-isopropyl-cyclopentane-1-carboxamides as CCR2 antagonists” (Eur J Med Chem, 2015)
The source made the active and inactive calls. No cut-off for these calls is given here.

Experiments:
[1] = target: T1, C-C chemokine receptor type 2 (Homo sapiens, UniProt P41597); experiment: Displacement of 0.1 nM [125I]CCL2 from human CCR2 expressing human U2OS cell membrane by scintillation spectrometry; type: cell membranes
Outline: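 U2OS–CCR2 membranes (15 μg) incubated 150 min at 37 °C with 0.1 nM 125I-CCL2 with or without competitor. Ki derived from IC50 by Cheng–Prusoff. Mean ± S.E.M. of at least 3 experiments in duplicate.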
Target sequence in this assay (P41597 whole entry): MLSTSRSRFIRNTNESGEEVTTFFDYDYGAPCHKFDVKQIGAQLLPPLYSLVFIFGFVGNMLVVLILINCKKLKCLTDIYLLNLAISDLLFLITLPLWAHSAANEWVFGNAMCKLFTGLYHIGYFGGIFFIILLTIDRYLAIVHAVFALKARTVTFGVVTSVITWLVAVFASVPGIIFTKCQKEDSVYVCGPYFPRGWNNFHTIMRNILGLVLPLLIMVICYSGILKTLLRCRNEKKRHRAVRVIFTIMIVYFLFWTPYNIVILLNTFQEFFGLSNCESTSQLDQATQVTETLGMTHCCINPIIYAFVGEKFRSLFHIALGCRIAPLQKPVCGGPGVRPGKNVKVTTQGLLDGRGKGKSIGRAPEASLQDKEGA

[2] = target: T1, C-C chemokine receptor type 2; experiment: Displacement of [3H]INCB3344 from human CCR2 receptor expressed in human U2OS cell membrane assessed as kinetic rate index at Ki by dual-point competition association assay relative to control; type: cell membranes
Outline: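 U2OS–CCR2 membranes (10 μg) incubated with 1.8 nM [3H]INCB3344 at 25 °C for 50 min (t1) or 240 min (t2). Unlabeled ligand was present at 1-fold its Ki from 125I-CCL2 displacement. KRI = specific binding at t1 divided by specific binding at t2.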
Target sequence in this assay (P41597 whole entry, looked up): as the sequence (P41597 whole entry) above

[3] = Residence time of the compound
[4] = target: T1, C-C chemokine receptor type 2; experiment: Antagonist activity at human CCR2 expressing human U2OS cells assessed as inhibition of CCL2-induced G protein activation at 10 uM by [35S]GTPgammaS binding/scintillation spectrometry assay; type: functional, cell-based
Outline: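 Membranes (10 μg) in 50 mM Tris-HCl pH 7.4, 5 mM MgCl2, 100 mM NaCl, 1 mM EDTA, 0.05% BSA, 10 μM GDP, 10 μg saponin; 30 min preincubation with 10 μM antagonist at 25 °C, then 10 nM CCL2 for 30 min, then 0.3 nM [35S]GTPγS for 90 min. Stopped with ice-cold buffer, GF/B filtration, scintillation counting.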
Target sequence in this assay (P41597 whole entry, looked up): as the sequence (P41597 whole entry) above

[5] = target: T1, C-C chemokine receptor type 2; experiment: Displacement of 0.1 nM [125I]CCL2 from human CCR2 expressing human U2OS cell membrane by scintillation spectrometry
Target sequence in this assay (P41597 whole entry, looked up): as the sequence (P41597 whole entry) above

Row | SMILES | Ki [1] [µM] | Ratio [2] | Residence time [3] [min] | inhibition [4] | inhibition [5] [%] | Kd [1] [µM]
1 | CC(C)[C@]1(C(=O)N2CCc3ccc(C(F)(F)F)cc3C2)CC[C@@H](NC2CCc3c(C#N)cccc32)C1 (stereo not given in full) | 0.015 | 0.6 |  |  |  | 
2 | CCC1CC(N[C@@H]2CC[C@@](C(=O)N3CCc4ccc(C(F)(F)F)cc4C3)(C(C)C)C2)c2cc(OC)c(Br)cc21 (stereo not given in full) | 0.083 | 1.3 | 179 |  |  | 
3 | CC(C)[C@]1(C(=O)N2CCc3ccc(C(F)(F)F)cc3C2)CC[C@@H](N[C@@H]2C[C@@H](C)c3cc(Br)ccc32)C1 | 0.199 |  |  |  |  | 
4 | CC(C)[C@]1(C(=O)N2CCc3ccc(C(F)(F)F)cc3C2)CC[C@@H](N[C@H]2CCc3cc(Br)ccc32)C1 | 0.024 | 0.8 | 15 | Active |  | 
5 | CC(C)[C@]1(C(=O)N2CCc3ccc(C(F)(F)F)cc3C2)CC[C@@H](NC2CCc3cc(-c4cccc(C#N)c4)ccc32)C1 (stereo not given in full) | 0.055 | 0.7 |  |  |  | 
6 | COc1ccccc1-c1ccc2c(c1)CCC2N[C@@H]1CC[C@@](C(=O)N2CCc3ccc(C(F)(F)F)cc3C2)(C(C)C)C1 (stereo not given in full) |  |  |  |  | 2 | 
7 | Cc1ccccc1-c1ccc2c(c1)CCC2N[C@@H]1CC[C@@](C(=O)N2CCc3ccc(C(F)(F)F)cc3C2)(C(C)C)C1 (stereo not given in full) |  |  |  |  | 46 | 
8 | CC(C)[C@]1(C(=O)N2CCc3ccc(C(F)(F)F)cc3C2)CC[C@@H](NC2CCc3cc(C(F)(F)F)ccc32)C1 (stereo not given in full) | 0.013 | 1.4 | 667 | Active |  | 
9 | COc1cc2c(cc1Br)C(C)CC2N[C@@H]1CC[C@@](C(=O)N2CCc3ccc(C(F)(F)F)cc3C2)(C(C)C)C1 (stereo not given in full) | 0.013 | 1.5 | 238 |  |  | 
10 | CC(C)[C@]1(C(=O)N2CCc3ccc(C(F)(F)F)cc3C2)CC[C@@H](NC2CCc3cc(I)ccc32)C1 (stereo not given in full) | 0.0044 | 1.3 | 103 |  |  | 
11 | CC(C)[C@]1(C(=O)N2CCc3ccc(C(F)(F)F)cc3C2)CC[C@@H](NC2CCc3ccc(Cl)cc32)C1 (stereo not given in full) | 0.0079 | 0.6 |  |  |  | 
12 | CC(C)[C@]1(C(=O)N2CCc3ccc(C(F)(F)F)cc3C2)CC[C@@H](NC2CCc3cc(-c4ccc(C#N)cc4)ccc32)C1 (stereo not given in full) | 0.011 | 0.9 |  |  |  | 
13 | CC1CC(N[C@@H]2CC[C@@](C(=O)N3CCc4ccc(C(F)(F)F)cc4C3)(C(C)C)C2)c2ccccc21 (stereo not given in full) | 0.0034 | 0.7 |  |  |  | 
14 | COc1cncc(-c2ccc3c(c2)CCC3N[C@@H]2CC[C@@](C(=O)N3CCc4ccc(C(F)(F)F)cc4C3)(C(C)C)C2)c1 (stereo not given in full) | 0.041 | 0.8 |  |  |  | 
15 | CC(C)[C@]1(C(=O)N2CCc3ccc(C(F)(F)F)cc3C2)CC[C@@H](NC2CCc3cc(-c4ccccc4)ccc32)C1 (stereo not given in full) |  |  |  |  | 28 | 
16 | CC(C)[C@]1(C(=O)N2CCc3ccc(C(F)(F)F)cc3C2)CC[C@@H](NC2CCc3c(N)cccc32)C1 (stereo not given in full) | 0.0046 | 0.7 |  |  |  | 
17 | CC(C)[C@]1(C(=O)N2CCc3ccc(C(F)(F)F)cc3C2)CC[C@@H](NC2CCc3cc(F)ccc32)C1 (stereo not given in full) | 0.0049 | 0.9 | 55 |  |  | 
18 | CC(C)[C@]1(C(=O)N2CCc3ccc(C(F)(F)F)cc3C2)CC[C@@H](NC2CCc3c(O)cccc32)C1 (stereo not given in full) | 0.021 | 0.7 |  |  |  | 
19 | COc1cc2c(cc1OC)C(N[C@@H]1CC[C@@](C(=O)N3CCc4ccc(C(F)(F)F)cc4C3)(C(C)C)C1)CC2 (stereo not given in full) | 0.0012 | 1 | 63 |  |  | 

Continued, values first:

Row | Ki [1] [µM] | Ratio [2] | Residence time [3] [min] | inhibition [4] | inhibition [5] [%] | Kd [1] [µM] | SMILES
20 | 0.0016 | 1.2 | 100 |  |  |  | CC(C)[C@]1(C(=O)N2CCc3ccc(C(F)(F)F)cc3C2)CC[C@@H](NC2CCc3cc(Cl)ccc32)C1 (stereo not given in full)
21 | 0.031 | 0.7 |  |  |  |  | Cc1cccc2c1CCC2N[C@@H]1CC[C@@](C(=O)N2CCc3ccc(C(F)(F)F)cc3C2)(C(C)C)C1 (stereo not given in full)
22 | 0.012 | 0.8 |  |  |  |  | COc1cc(-c2ccc3c(c2)CCC3N[C@@H]2CC[C@@](C(=O)N3CCc4ccc(C(F)(F)F)cc4C3)(C(C)C)C2)c(F)cn1 (stereo not given in full)
23 | 0.0024 | 1.7 | 714 | Active |  |  | CC(C)[C@]1(C(=O)N2CCc3ccc(C(F)(F)F)cc3C2)CC[C@@H](N[C@@H]2CCc3cc(Br)ccc32)C1
24 | 0.015 | 0.5 | 8.3 |  |  |  | CC(C)[C@]1(C(=O)N2CCN(c3cc(C(F)(F)F)ccn3)CC2)CC[C@@H](NC2CCc3ccccc32)C1 (stereo not given in full)
25 | 0.0022 | 1 | 21 |  |  |  | CC(C)[C@]1(C(=O)N2CCc3ccc(C(F)(F)F)cc3C2)CC[C@@H](NC2CCc3ccccc32)C1 (stereo not given in full)
26 | 0.023 | 0.6 |  |  |  |  | Cc1ccc2c(c1)C(N[C@@H]1CC[C@@](C(=O)N3CCc4ccc(C(F)(F)F)cc4C3)(C(C)C)C1)CC2 (stereo not given in full)
27 |  |  |  |  | 24 |  | Cc1cccc(-c2ccc3c(c2)CCC3N[C@@H]2CC[C@@](C(=O)N3CCc4ccc(C(F)(F)F)cc4C3)(C(C)C)C2)c1 (stereo not given in full)
28 | 0.039 | 0.8 |  |  |  |  | COc1cccc(-c2ccc3c(c2)CCC3N[C@@H]2CC[C@@](C(=O)N3CCc4ccc(C(F)(F)F)cc4C3)(C(C)C)C2)c1 (stereo not given in full)
29 | 0.002 | 1.3 | 345 |  |  |  | CC1CC(N[C@@H]2CC[C@@](C(=O)N3CCc4ccc(C(F)(F)F)cc4C3)(C(C)C)C2)c2ccc(Br)cc21 (stereo not given in full)
30 | 0.01 | 0.5 |  |  |  |  | CCOc1cncc(-c2ccc3c(c2)CCC3N[C@@H]2CC[C@@](C(=O)N3CCc4ccc(C(F)(F)F)cc4C3)(C(C)C)C2)c1 (stereo not given in full)
31 | 0.023 | 0.6 |  |  |  |  | COc1cc(-c2ccc3c(c2)CCC3N[C@@H]2CC[C@@](C(=O)N3CCc4ccc(C(F)(F)F)cc4C3)(C(C)C)C2)ccn1 (stereo not given in full)
32 | 0.0017 | 1.4 | 588 | Active |  |  | CC(C)[C@]1(C(=O)N2CCc3ccc(C(F)(F)F)cc3C2)CC[C@@H](N[C@H]2C[C@@H](C)c3cc(Br)ccc32)C1
33 | 0.013 | 0.6 |  |  |  |  | CC(C)[C@]1(C(=O)N2CCc3ccc(C(F)(F)F)cc3C2)CC[C@@H](NC2CCc3ccc(C#N)cc32)C1 (stereo not given in full)
34 | 0.137 |  |  |  |  |  | CC(C)[C@]1(C(=O)N2CCc3ccc(C(F)(F)F)cc3C2)CC[C@@H](N[C@@H]2C[C@H](C)c3cc(Br)ccc32)C1
35 | 0.01 | 0.7 |  |  |  |  | CC(C)[C@]1(C(=O)N2CCc3ccc(C(F)(F)F)cc3C2)CC[C@@H](NC2CCc3cc(-c4cccnc4)ccc32)C1 (stereo not given in full)
36 | 0.0045 | 1.3 | 323 |  |  |  | COc1cc2c(cc1Br)CCC2N[C@@H]1CC[C@@](C(=O)N2CCc3ccc(C(F)(F)F)cc3C2)(C(C)C)C1 (stereo not given in full)
37 | 0.0023 | 1.3 | 213 |  |  |  | CC(C)[C@]1(C(=O)N2CCc3ccc(C(F)(F)F)cc3C2)CC[C@@H](NC2CCc3cc(Br)ccc32)C1 (stereo not given in full)
38 | 0.00055 |  | 92 |  |  | 0.00048 | CO[C@@H]1COCC[C@@H]1N[C@@H]1CC[C@@](C(=O)N2CCc3ncc(C(F)(F)F)cc3C2)(C(C)C)C1 [MK-0812]
39 | 0.049 | 0.8 |  |  |  |  | COc1ccc(OC)c2c1CCC2N[C@@H]1CC[C@@](C(=O)N2CCc3ccc(C(F)(F)F)cc3C2)(C(C)C)C1 (stereo not given in full)
40 |  | 0.8 | 9.1 |  |  |  | CC(C)[C@]1(C(=O)NCc2cc(C(F)(F)F)cc(C(F)(F)F)c2)CC[C@@H](NC2CCc3ccccc32)C1 (stereo not given in full)
41 | 0.0046 | 1.2 | 208 | Active |  |  | CC(C)[C@]1(C(=O)N2CCc3ccc(C(F)(F)F)cc3C2)CC[C@@H](N[C@H]2C[C@H](C)c3cc(Br)ccc32)C1
42 | 0.075 | 0.9 |  |  |  |  | COc1ccc(-c2ccc3c(c2)CCC3N[C@@H]2CC[C@@](C(=O)N3CCc4ccc(C(F)(F)F)cc4C3)(C(C)C)C2)cc1 (stereo not given in full)
